Source: paper PMC7049346 (Haematologica, 2019)

Experiments:
K562 cells [1] = conditions: cited from earlier work
K562 cells [2] = assay: HbF induction in K562 cells; assay type: cell-based, human; conditions: 72 h
HbSS-Townes mice [3] = assay: Townes SCD model, 30 days daily oral dosing; assay type: in vivo; conditions: for percentage of sickled RBC: vehicle 56%
HbSS-Townes mice [4] = assay: HbSS-Townes vaso-occlusive crisis model; assay type: in vivo; conditions: HU 100 mg/kg/day for ten days, P<0.05
[5] = system: erythroid cells from CD34+ progenitors of SCD patients; assay: HbF induction in SCD patient-derived erythroblasts; assay type: cell-based, human; conditions: 30 μM HU
Procedure, shortened: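 CD34⁺ progenitors came from the blood or bone marrow of nine SCD donors. Cells grew seven days with 15% BIT 9500, 2 mM L-glutamine, IL-3 (10 ng/mL), IL-6 and SCF (100 ng/mL). CD36⁺ cells were then isolated and grown five days with SCF, IL-3 and EPO (2 UI/mL) plus DMSO, 30 μM hydroxyurea or 10 μM test compound. HbF⁺ cells (%) and HbF MFI were read by PE-anti-HbF FACS, gated LiveDead⁻/GPA⁺/Band3⁺.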

K562 cells [6] = assay: cGMP induction in K562 cells; assay type: cell-based, human; conditions: 6 h
Procedure, shortened: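 Actively growing K562 cells were treated for 6 h with increasing concentrations of the test compound or hydroxyurea. cGMP was measured by non-radioactive enzyme immunoassay using the acetylation protocol, and protein by BCA assay. Data are means±Standard Errors.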

K562 cells [7] = assay: Cytotoxicity in K562 cells; assay type: cell-based, human; conditions: end of 72-h culture
Procedure, shortened: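 Actively growing K562 cells were cultured for 72 h with increasing concentrations of the test compound. Terminal viability was scored by automated cell counting or trypan-blue exclusion, or by an ATP-based luminescence assay. Apoptosis was checked by Annexin V flow cytometry.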

mice = assay: Classical fear conditioning model of learning and memory; assay type: in vivo; conditions: similar dose of both PDE9i
[8] = HU 100 mg/kg, 30 days, not significant

C[C@H](Cc1nc2c(cnn2-c2ccccc2Cl)c(=O)[nH]1)C(F)(F)F [BAY73-6691]
HbF mRNA expression (K562 cells [1]): increased HbF mRNA expression

Nc1nc(-c2nn(Cc3ccccc3F)c3ncccc23)ncc1C1CC1 [BAY 41-2271]
HbF mRNA expression (K562 cells [1]): increased HbF mRNA expression

NC(=O)NO [HU, Hydroxyurea]
HbF induction (ELISA) (K562 cells [2]): induced HbF in a dose-dependent manner
percentage of sickled RBC (HbSS-Townes mice [3]; HU 25 mg/kg/day, 30 days): 52%
percent F-cells (HbSS-Townes mice [3]; HU 25 mg/mL/day (so in the source), 30 days, vehicle 8.4%, not significant): 13%
percentage of sickled RBC (HbSS-Townes mice [3]; HU 50 mg/kg/day, 30 days): 49%
percent F-cells (HbSS-Townes mice [3]; HU 50 mg/mL/day (so in the source), 30 days, vehicle 8.4%, not significant): 18%
WBC lower than vehicle (HbSS-Townes mice [3]; HU 100 mg/kg, 30 days): 21%
reduction of MPO levels (HbSS-Townes mice [3]; HU 100 mg/kg, 30 days): 2.1 fold
reduction of lung arginase (compared with IMR-687) (HbSS-Townes mice [3]; HU 100 mg/kg, 30 days): less pronounced
reduction of plasma free Hb levels (HbSS-Townes mice [3]; HU 100 mg/kg, 30 days): approximately 55%
lung MPO levels (HbSS-Townes mice [3]; HU 100 mg/kg, 30 days, HbSS-Townes vehicle 3.1 mU/L, P<0.0001): 1.5 mU/L
plasma bilirubin (HbSS-Townes mice [3]; HU 100 mg/kg, 30 days, P<0.01): 5 mg/dL
changes in reticulocyte counts, RBC, hematocrit and Hb (compared with IMR-687) (HbSS-Townes mice [3]; HU 100 mg/kg, 30 days, changes in Hb not significant): produced smaller changes
LDH levels (HbSS-Townes mice [3]; [8]): 121 AU
plasma nitrite levels (HbSS-Townes mice [3]; [8]): 1.23 mg/mL
WBC count (HbSS-Townes mice [3]; HU 100 mg/kg, 30 days, vehicle 38.2×10^9/L): 3.04e+10 L⁻¹
Mortality (HbSS-Townes mice [3]; HU 100 mg/kg/day): resulted in mortality in mice
percent F cells (HbSS-Townes mice [3]; HU 100 mg/kg/day, 30 days, vehicle 8.4%): 29.3%
percent sickled RBC (HbSS-Townes mice [3]; HU 100 mg/kg/day, 30 days, vehicle 56.3%): 28.8%
changes in reticulocyte counts, RBC, hematocrit and Hb (HbSS-Townes mice [3]; HU 25 and 50 mg/kg, 30 days): only the change in reticulocyte counts was significant
reduction of markers of hemolysis (bilirubin, LDH) (HbSS-Townes mice [3]; HU 25 and 50 mg/kg, 30 days): did not produce a significant reduction
lung MPO levels (HbSS-Townes mice [3]; lower doses of HU, 30 days): reduced MPO levels in the lungs
microvascular stasis (HbSS-Townes mice [4]; 1 h in normoxia, vehicle 33%): 13%
microvascular stasis (HbSS-Townes mice [4]; 4 h in normoxia, vehicle 16%): 8%
percentage of F-cells (HbF positive) ([5]; five days, DMSO control 13.3%, n=7, P<0.01): 22.2%
intensity of HbF staining (MFI) ([5]; five days, control 6073±1217, n=7, P=0.041): 9744±2805
Cytotoxicity in patient-derived cultures ([5]; 9 cultures): cytotoxicity induced by HU in 2 cultures
cGMP induction (K562 cells [6]): increases cGMP in a dose-dependent manner
Cytotoxicity (cell counts) (K562 cells [7]): induction was accompanied by cytotoxicity

C[C@@H]1CN(Cc2ncccn2)C[C@H]1c1nc2c(cnn2C2CCOCC2)c(=O)[nH]1 [PF-04447943, 6-[(3S,4S)-4-methyl-1-(pyrimidin-2-ylmethyl)pyrrolidin-3-yl]-1-(tetrahydro-2H-pyran-4-yl)-1,5-dihydro-4H-pyrazolo[3,4-d]pyrimidin-4-one, reference compound]
conditioned fear responses (mice): significantly increased conditioned fear responses
